Measurements reported in ChEMBL document CHEMBL3352330, “Discovery of azetidine based ene-amides as potent bacterial enoyl ACP reductase (FabI) inhibitors” (Eur J Med Chem, 2014).
In brackets after ≈: the same amount, converted by molar mass.

Columns and labels:
[1] = system: Staphylococcus aureus; experiment: Antibacterial activity against methicillin-sensitive Staphylococcus aureus ATCC 29213 after 16 to 20 hrs by broth microdilution method; format: functional
Summary of the method: (§1)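 Broth microdilution in MHB, serial two-fold compound dilutions; final inoculum 5 × 10⁵ CFU/mL; broth, compound and organism controls in duplicate; S. aureus ATCC 29213 as quality control strain; incubation 35 °C, 16–20 h, ambient air; growth read by unaided eye with viewing device, end point set against no-antibiotic control wells.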

[2] = biological target: T1, Enoyl-[acyl-carrier-protein] reductase [NADPH] FabI (Staphylococcus aureus) (UniProt Q6GI75); experiment: Inhibition of Staphylococcus aureus FabI-mediated reduction of enoyl-ACP preincubated at 1 uM for 30 mins measured after 2 hrs by spectrophotometry
T1 sequence (whole entry): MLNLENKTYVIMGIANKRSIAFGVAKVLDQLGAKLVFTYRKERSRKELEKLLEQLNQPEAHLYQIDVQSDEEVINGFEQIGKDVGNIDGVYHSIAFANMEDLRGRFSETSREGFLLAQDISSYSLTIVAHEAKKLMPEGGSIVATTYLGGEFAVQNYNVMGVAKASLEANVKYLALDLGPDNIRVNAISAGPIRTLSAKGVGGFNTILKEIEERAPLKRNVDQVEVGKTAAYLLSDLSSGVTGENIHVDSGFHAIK
Summary of the method: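 Spectrophotometric FabI assay in 100 mM sodium ADA buffer, pH 6.5. Enzyme (2400 ng/assay) preincubated 30 min with NADH and compound. Reaction started with crotonoyl CoA. After 2 h at room temperature, NADH oxidation read as the fall in absorbance at 340 nm.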

[3] = biological target: T2, Enoyl-[acyl-carrier-protein] reductase [NADPH] FabI (Staphylococcus aureus, UniProt Q6GI75); experiment: Inhibition of Staphylococcus aureus FabI-mediated reduction of enoyl-ACP preincubated for 30 mins measured after 2 hrs by spectrophotometry
T2 sequence (Q6GI75 whole entry): T1 sequence (whole entry)

[4] = system: Staphylococcus aureus; experiment: Antibacterial activity against methicillin-resistant Staphylococcus aureus ATCC 33591 after 16 to 20 hrs by broth microdilution method; format: functional; summary of the method: as §1
[5] = system: Staphylococcus epidermidis; experiment: Antibacterial activity against methicillin-resistant Staphylococcus epidermidis AUCC 704 after 16 to 20 hrs by broth microdilution method; format: functional; summary of the method: as §1
[6] = Tmax in Swiss albino CD-1 mouse at 10 mg/kg, po administered as single dose; format: ADME, organism-based; set-up: dose 10 mg/kg, route oral; details: in vivo
Summary of the method: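 Oral gavage, 10 mg/kg single dose, given as a suspension in 0.25% Tween 80 with 0.225% sodium carboxymethyl cellulose. Blood drawn from the retro-orbital plexus into EDTA at set times (sparse sampling, n = 3 per time point). Plasma stored at −20 °C and assayed by LC-MS/MS. Parameters from non-compartmental analysis.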

[7] = Metabolic stability in mouse liver mirosomes assessed as compound remaining at 1 uM after 60 mins by LC-MS/MS analysis; format: ADME, tissue-based; details: liver microsomes, read-out: Stability
Summary of the method: (§2)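 Compound tested at 1 µM in mouse liver microsomes (0.3 mg/mL protein) with 1 mM NADPH in KH₂PO₄ buffer, pH 7.4, at 37 °C. Reactions stopped at 0, 15 and 60 min with acetonitrile containing carbamazepine internal standard. Samples centrifuged and the supernatant analysed by LC-MS/MS.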

[8] = Metabolic stability in mouse liver mirosomes assessed as compound remaining at 1 uM after 15 mins by LC-MS/MS analysis; format: ADME, tissue-based; details: liver microsomes, read-out: Stability; summary of the method: as §2
[9] = AUC in Swiss albino CD-1 mouse at 10 mg/kg, po administered as single dose; format: ADME, organism-based; set-up: dose 10 mg/kg, route oral; details: plasma
Summary of the method: (§3)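 Blood drawn from the retro-orbital plexus into EDTA at set times (sparse sampling, n = 3 per time point). Plasma stored at −20 °C and assayed by LC-MS/MS. Parameters from non-compartmental analysis.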

[10] = Cmax in Swiss albino CD-1 mouse at 10 mg/kg, po administered as single dose; format: ADME, organism-based; set-up: dose 10 mg/kg, route oral; details: in vivo; summary of the method: as §3
[11] = Half life in Swiss albino CD-1 mouse at 10 mg/kg, po administered as single dose; format: ADME, organism-based; set-up: dose 10 mg/kg, route oral; details: in vivo; summary of the method: as §3
[12] = system: Staphylococcus aureus; experiment: Antibacterial activity against methicillin-resistant Staphylococcus aureus ATCC 33591 infected in Swiss albino CD-1 mouse compound administered orally bid at 1 hr and 4 hrs post infection; format: functional; details: ATCC 33591, po

Compound | MIC [1] [µg/mL] | inhibition [2] [%] | IC50 [3] [nM] | MIC [4] [µg/mL] | MIC [5] [µg/mL] | Tmax [6] [h] | remaining at 1 h, 1 µM [7] [%] | remaining at 0.25 h, 1 µM [8] [%] | AUC [9] [ng·h/mL] | Cmax [10] [ng/mL] | half-life [11] [h] | ED50 [12] [mg/kg]
Cc1c(C2CN(C(=O)/C=C/c3cnc4c(c3)CN(CCN3CCOCC3)C(=O)N4)C2)oc2ccccc12 | 1 (≈ 1.99 µM) | 105 | 58 | 1 (≈ 1.99 µM) | 2 (≈ 3.99 µM) | – | – | – | – | – | – | –
O=C1CCc2cc(/C=C/C(=O)N3CC(Oc4ccccc4)C3)cnc2N1 | 4 (≈ 11.4 µM) | 35 | – | 4 (≈ 11.4 µM) | 16 (≈ 45.8 µM) | – | – | – | – | – | – | –
Cc1c(C2CN(C(=O)/C=C/c3cnc4c(c3)CCC(=O)N4)C2)sc2ccccc12 | 0.125 (≈ 0.31 µM) | 89 | 709 | 0.25 (≈ 0.62 µM) | 2 (≈ 4.96 µM) | 4 | – | – | – | – | – | –
O=C1CCc2cc(/C=C/C(=O)N3CC(COc4ccc(F)cc4)C3)cnc2N1 | 0.25 (≈ 0.655 µM) | 92 | 316 | 0.5 (≈ 1.31 µM) | 1 (≈ 2.62 µM) | 2 | – | – | – | – | – | –
Cc1c(C2CN(C(=O)/C=C/c3cnc4c(c3)CN(C)CC(=O)N4)C2)oc2ccccc12 | 0.25 (≈ 0.6 µM) | 99 | 112 | 0.25 (≈ 0.6 µM) | 0.5 (≈ 1.2 µM) | – | 6.6 | 25.6 | – | – | – | –
Cc1c(C2CN(C(=O)/C=C/c3cnc4c(c3)CCC(=O)N4)C2)oc2ccc(Cl)cc12 | 0.25 (≈ 0.593 µM) | 82 | 204 | 0.25 (≈ 0.593 µM) | 0.5 (≈ 1.19 µM) | 1 | – | – | – | – | – | –
Cc1cc(C2CN(C(=O)/C=C/c3cnc4c(c3)CCC(=O)N4)C2)nc2ccccc12 | 32 (≈ 80.3 µM) | 84 | 242 | > 32 | > 32 | – | – | – | – | – | – | –
O=C1CCc2cc(/C=C/C(=O)N3CCC3)cnc2N1 | > 32 | 15 | – | > 32 | > 32 | – | – | – | – | – | – | –
O=C1CCc2cc(/C=C/C(=O)N3CC(Cc4nc5ccccc5s4)C3)cnc2N1 | 2 (≈ 4.94 µM) | 41 | – | 4 (≈ 9.89 µM) | 2 (≈ 4.94 µM) | – | – | – | – | – | – | –
Cc1cccc(OCC2CN(C(=O)/C=C/c3cnc4c(c3)CCC(=O)N4)C2)c1 | 2 (≈ 5.3 µM) | 47 | – | 2 (≈ 5.3 µM) | 2 (≈ 5.3 µM) | – | – | – | – | – | – | –
CC(=O)Nc1ccc(/C=C/C(=O)N2CC(c3oc4ccccc4c3C)C2)cn1 | 1 (≈ 2.66 µM) | 97 | 161 | 1 (≈ 2.66 µM) | 8 (≈ 21.3 µM) | – | – | – | – | – | – | –
Cc1ccc(OCC2CN(C(=O)/C=C/c3cnc4c(c3)CCC(=O)N4)C2)cc1 | 1 (≈ 2.65 µM) | 67 | 921 | 1 (≈ 2.65 µM) | 2 (≈ 5.3 µM) | – | – | – | – | – | – | –
O=C1CCc2cc(/C=C/C(=O)N3CC(COc4cccc(F)c4)C3)cnc2N1 | 1 (≈ 2.62 µM) | 89 | 438 | 2 (≈ 5.24 µM) | 2 (≈ 5.24 µM) | – | – | – | – | – | – | –
Cc1c(C2CN(C(=O)/C=C/c3cnc4c(c3)CN(CCN3CCOCC3)CC(=O)N4)C2)oc2ccccc12 | 1 (≈ 1.94 µM) | 100 | 289 | 1 (≈ 1.94 µM) | 2 (≈ 3.88 µM) | – | – | – | – | – | – | –
O=C1CCc2cc(/C=C/C(=O)N3CC(COc4ccc5ccccc5c4)C3)cnc2N1 | 4 (≈ 9.67 µM) | 68 | 1410 | 4 (≈ 9.67 µM) | > 32 | – | – | – | – | – | – | –
O=C1CCc2cc(/C=C/C(=O)N3CC(Oc4nc5ccccc5s4)C3)cnc2N1 | > 32 | 16 | – | > 32 | > 32 | – | – | – | – | – | – | –
O=C1CCc2cc(/C=C/C(=O)N3CC(c4ccccn4)C3)cnc2N1 | 4 (≈ 12 µM) | 87 | 242 | 8 (≈ 23.9 µM) | 16 (≈ 47.8 µM) | – | – | – | – | – | – | –
O=C1CCc2cc(/C=C/C(=O)N3CC(c4ccccc4)C3)cnc2N1 | 1 (≈ 3 µM) | 80 | 488 | 2 (≈ 6 µM) | 2 (≈ 6 µM) | – | – | – | – | – | – | –
Cc1c(CN(C)C(=O)/C=C/c2cnc3c(c2)CCC(=O)N3)oc2ccccc12 [AFN-1252] | 0.008 (≈ 0.0213 µM) | 100 | 29 | 0.008 (≈ 0.0213 µM) | 0.008 (≈ 0.0213 µM) | 1 | 17.5 | 55.4 | 2200 | 440 | 1.84 | –
COc1ccc2oc(C3CN(C(=O)/C=C/c4cnc5c(c4)CCC(=O)N5)C3)c(C)c2c1 | 0.5 (≈ 1.2 µM) | – | – | 1 (≈ 2.4 µM) | 2 (≈ 4.79 µM) | – | – | – | – | – | – | –
Cc1ccccc1OCC1CN(C(=O)/C=C/c2cnc3c(c2)CCC(=O)N3)C1 | 0.25 (≈ 0.662 µM) | 80 | 177 | 0.5 (≈ 1.32 µM) | 1 (≈ 2.65 µM) | 2 | – | – | – | – | – | –
Cc1c(C2CN(C(=O)/C=C/c3cnc4c(c3)NCCC(=O)N4)C2)oc2ccccc12 | 0.25 (≈ 0.621 µM) | 92 | 316 | 0.5 (≈ 1.24 µM) | 1 (≈ 2.48 µM) | – | – | – | – | – | – | –
Cc1c(C2CN(C(=O)/C=C/c3cnc4c(c3)CCC(=O)N4)C2)oc2ccccc12 | 0.06 (≈ 0.155 µM) | 96 | 141 | 0.06 (≈ 0.155 µM) | 0.5 (≈ 1.29 µM) | 2 | – | – | – | – | – | 0.9
Cc1c(C2CN(C(=O)/C=C/c3ccc(NC(=O)Cn4ccnn4)nc3)C2)oc2ccccc12 | > 32 | 66 | 843 | > 32 | > 32 | – | – | – | – | – | – | –
Cc1c(C2CN(C(=O)/C=C/c3cnc4c(c3)CNCC(=O)N4)C2)oc2ccccc12 | 0.25 (≈ 0.621 µM) | 83 | 384 | 0.25 (≈ 0.621 µM) | 1 (≈ 2.48 µM) | 0.5 | 76.4 | 96.2 | 9000 | 2250 | 8.5 | –
CC(=O)NC[C@H]1CN(c2ccc(N3CCOCC3)c(F)c2)C(=O)O1 [LINEZOLID] | – | – | – | – | – | – | – | – | – | – | – | 2.8
O=C1CCc2cc(/C=C/C(=O)N3CC(c4nc5ccccc5s4)C3)cnc2N1 | 0.25 (≈ 0.64 µM) | 83 | 373 | 0.25 (≈ 0.64 µM) | 1 (≈ 2.56 µM) | 2 | – | – | – | – | – | –
O=C1CCc2cc(/C=C/C(=O)N3CC(OCc4ccccc4)C3)cnc2N1 | 1 (≈ 2.75 µM) | 69 | 376 | 2 (≈ 5.5 µM) | 2 (≈ 5.5 µM) | – | – | – | – | – | – | –
O=C1CCc2cc(/C=C/C(=O)N3CC(COc4ccccc4F)C3)cnc2N1 | 1 (≈ 2.62 µM) | 99 | 378 | 1 (≈ 2.62 µM) | 2 (≈ 5.24 µM) | – | – | – | – | – | – | –
O=C1CCc2cc(/C=C/C(=O)N3CC(COc4ccccc4)C3)cnc2N1 | 0.25 (≈ 0.688 µM) | 81 | 265 | 0.25 (≈ 0.688 µM) | 1 (≈ 2.75 µM) | – | – | – | – | – | – | –
